Source: ChEMBL document CHEMBL1136847, “Syntheses and potential anti-prostate cancer activities of ionone-based chalcones” (Bioorg Med Chem Lett, 2009)
Changes are numbered by the printed parent chain.

What was measured:
[1] = system: Androgen receptor (Homo sapiens), P10275 [T878A]; test: Antagonist activity at androgen receptor T877A mutant in human PC3 cells transiently transfected with pCMV-MMTV-Luc assessed as suppression of DHT-induced receptor transactivation; type: functional, cell-based; conditions: PC-3
Method in brief: (§1)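 PC-3 cells seeded 24 h before co-transfection with MMTV-luciferase reporter (100 ng), the wild-type, T877A, W741C or H874Y AR plasmid (10 ng) and Renilla null luciferase (10 ng) using Lipofectamine 2000. Medium switched after 5 h to phenol red-free RPMI 1640 with 10% charcoal-stripped FBS. After 16 h, 0.1 nM DHT ± compound (0.1, 1.0 µM) for 24 h. Dual-luciferase read-out, Renilla-standardized, normalized to DHT alone (100%).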

LNCaP = test: Cytotoxicity against androgen-dependent human LNCAP cells with T877A AR mutant after 72 hrs by MTT assay; type: functional, cell-based
Method in brief: (§2)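 Cells seeded at 6000–7000 per well in RPMI 1640 with 10% FBS, penicillin and streptomycin, left overnight, then exposed to a range of concentrations from DMSO stock (final DMSO 0.5%) for 72 h. MTT added for a further 2 h and formazan from viable cells read. IC50 taken from survival curves, 50% inhibition relative to 0.5% DMSO control; top concentration 150 µM.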

PC-3 = test: Cytotoxicity against androgen-independent human PC3 cells after 72 hrs by MTT assay; type: functional, cell-based; conditions: PC-3, 72 h; method in brief: as §2
CWR22R = test: Cytotoxicity against human 22Rv1 cells with H874Y AR mutant after 72 hrs by MTT assay; type: functional, cell-based; conditions: 22Rv1, 72 h; method in brief: as §2
[2] = Cytotoxicity against androgen-independent human C4-2B cells with T877A mutant after 72 hrs by MTT assay; type: functional, cell-based; conditions: LNCaP C4-2B; method in brief: as §2
[3] = Cytotoxicity against androgen-dependent human MDA PCa 2b cells with T877A/L701H AR mutant after 72 hrs by MTT assay; type: functional, cell-based
Method in brief: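 Seeded at 6000–7000 cells per well in BRFF-HPC1 medium with 20% FBS, incubated overnight, then treated with serial concentrations diluted from DMSO stock (final DMSO 0.5%) for 72 h. Viability by MTT, 2 h with reagent, formazan measured. IC50 from survival curves as 50% inhibition versus 0.5% DMSO vehicle; maximum concentration tested 150 µM.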

[4] = Cytotoxicity against human RWPE1 cells after 72 hrs by MTT assay; type: cell-based; conditions: RWPE-1, 72 h
Method in brief: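 Non-tumorigenic prostate epithelial line plated at 6000–7000 cells per well in keratinocyte serum-free medium with 0.05 mg/mL bovine pituitary extract and 5 ng/mL EGF; overnight attachment, then compounds at various concentrations in 0.5% final DMSO for 72 h. MTT 2 h, formazan read; IC50 from survival curves versus DMSO control.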

[5] = target: T1, Androgen receptor (Homo sapiens) (UniProt P10275); test: Antagonist activity at wild type androgen receptor in human PC3 cells transiently transfected with pCMV-MMTV-Luc assessed as suppression of DHT-induced receptor transactivation; type: functional, cell-based; conditions: PC-3; method in brief: as §1
T1 sequence (whole entry): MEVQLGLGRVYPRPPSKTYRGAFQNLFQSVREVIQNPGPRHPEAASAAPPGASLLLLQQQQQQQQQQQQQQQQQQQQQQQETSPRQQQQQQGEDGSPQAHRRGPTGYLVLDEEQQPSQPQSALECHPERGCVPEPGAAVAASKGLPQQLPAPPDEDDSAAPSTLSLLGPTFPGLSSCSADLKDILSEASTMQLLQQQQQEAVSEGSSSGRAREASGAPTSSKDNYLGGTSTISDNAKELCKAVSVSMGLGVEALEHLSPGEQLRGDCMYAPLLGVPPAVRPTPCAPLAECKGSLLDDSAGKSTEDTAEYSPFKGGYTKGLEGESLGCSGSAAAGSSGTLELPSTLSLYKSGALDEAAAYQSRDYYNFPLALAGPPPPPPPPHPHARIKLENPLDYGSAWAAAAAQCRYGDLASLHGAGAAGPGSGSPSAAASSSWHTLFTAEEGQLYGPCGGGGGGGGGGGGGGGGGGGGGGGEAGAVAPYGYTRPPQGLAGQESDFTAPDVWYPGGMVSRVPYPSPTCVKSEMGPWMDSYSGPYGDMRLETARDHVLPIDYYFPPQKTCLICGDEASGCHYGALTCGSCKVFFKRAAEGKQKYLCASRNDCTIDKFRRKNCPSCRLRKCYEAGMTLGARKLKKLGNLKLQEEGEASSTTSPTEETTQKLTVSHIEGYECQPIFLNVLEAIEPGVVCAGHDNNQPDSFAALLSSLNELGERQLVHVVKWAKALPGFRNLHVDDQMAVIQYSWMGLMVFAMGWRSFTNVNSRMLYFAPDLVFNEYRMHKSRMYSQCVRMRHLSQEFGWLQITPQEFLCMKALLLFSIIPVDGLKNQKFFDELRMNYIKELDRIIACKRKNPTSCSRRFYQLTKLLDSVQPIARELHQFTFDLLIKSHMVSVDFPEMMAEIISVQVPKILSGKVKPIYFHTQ

[6] = system: T2, Androgen receptor (Homo sapiens), P10275 [W742C]; test: Antagonist activity at androgen receptor W741C mutant in human PC3 cells transiently transfected with pCMV-MMTV-Luc assessed as suppression of DHT-induced receptor transactivation; type: functional, cell-based; conditions: PC-3; method in brief: as §1
T2 sequence (whole entry): T1 sequence (whole entry) with W742C

Chain of Androgen receptor (Homo sapiens), P10275 [T878A] (P10275 whole entry T878A): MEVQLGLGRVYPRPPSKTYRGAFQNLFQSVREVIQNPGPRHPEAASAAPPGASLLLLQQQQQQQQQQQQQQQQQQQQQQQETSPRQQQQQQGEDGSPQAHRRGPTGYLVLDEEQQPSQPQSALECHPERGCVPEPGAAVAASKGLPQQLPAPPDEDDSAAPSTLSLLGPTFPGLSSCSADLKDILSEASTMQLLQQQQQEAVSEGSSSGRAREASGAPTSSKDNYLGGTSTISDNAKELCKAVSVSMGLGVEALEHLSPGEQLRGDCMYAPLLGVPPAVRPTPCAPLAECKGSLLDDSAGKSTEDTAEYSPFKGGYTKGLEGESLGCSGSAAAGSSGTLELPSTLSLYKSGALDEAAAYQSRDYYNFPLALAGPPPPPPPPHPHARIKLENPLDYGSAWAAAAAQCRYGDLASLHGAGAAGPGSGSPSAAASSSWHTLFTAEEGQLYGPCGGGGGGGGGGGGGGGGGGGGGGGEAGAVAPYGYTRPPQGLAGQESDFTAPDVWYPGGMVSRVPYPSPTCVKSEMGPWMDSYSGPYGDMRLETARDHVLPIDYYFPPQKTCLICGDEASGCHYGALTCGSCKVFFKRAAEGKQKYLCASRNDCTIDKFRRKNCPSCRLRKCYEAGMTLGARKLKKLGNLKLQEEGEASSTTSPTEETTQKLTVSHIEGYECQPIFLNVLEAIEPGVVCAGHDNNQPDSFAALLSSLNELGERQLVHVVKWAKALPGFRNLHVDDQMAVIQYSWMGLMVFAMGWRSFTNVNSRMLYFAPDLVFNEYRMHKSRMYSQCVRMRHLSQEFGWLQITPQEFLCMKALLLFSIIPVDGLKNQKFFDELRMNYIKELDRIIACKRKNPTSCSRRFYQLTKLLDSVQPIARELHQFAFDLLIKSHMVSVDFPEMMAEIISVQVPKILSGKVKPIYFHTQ

In the case of `CC1=C(/C=C/C(=O)/C=C/c2cccc(C(F)(F)F)c2)C(C)(C)CCC1O` (centres undefined), the Activity [1] is reported as “Dose-dependent effect”, the IC50 (LNCaP) is reported as 0.74 µM and the IC50 (PC-3) is reported as 3.5 µM. The IC50 (CWR22R) was 1.7 µM, the IC50 [2] was 1.4 µM and the IC50 [3] was 2.6 µM. For the same compound, the IC50 [4] was 0.73 µM, the Activity [5] was “Dose-dependent effect” and the Activity [6] was “Dose-dependent effect”.
